Active and inactive are the calls of the source. No cut-off for these calls is given here.
Legend:
Rattus norvegicus [1] = organism: Rattus norvegicus; assay: Toxicity in streptozotocin induced diabetic Albino Wistar rat model assessed as induction of centrizonal triad inflammation measured 5 hrs post dose by haematoxylin and eosin staining based microscopy; format: organism-based; details: in vivo
Rattus norvegicus [2] = organism: Rattus norvegicus; assay: Hepatoprotective effect in streptozotocin induced diabetic Albino Wistar rat model assessed as reduction in serum ALT level; format: functional, organism-based
In short: (§1)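 Serum from STZ-diabetic rats (60 mg/kg i.p.) after oral treatment in 0.25% CMC. AST and ALT measured by the Reitman–Frankel method; ALP by the Walter–Schult method with p-nitrophenyl phosphate substrate.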

Rattus norvegicus [3] = organism: Rattus norvegicus; assay: Hepatoprotective effect in streptozotocin induced diabetic Albino Wistar rat model assessed as reduction in serum AST level; format: functional, organism-based; in short: as §1
Rattus norvegicus [4] = organism: Rattus norvegicus; assay: Toxicity in streptozotocin induced diabetic Albino Wistar rat model assessed as induction of sinusoidal space dilation measured 5 hrs post dose by haematoxylin and eosin staining based microscopy; format: organism-based; details: in vivo
Rattus norvegicus [5] = organism: Rattus norvegicus; assay: Toxicity in streptozotocin induced diabetic Albino Wistar rat model assessed as induction of portal triad inflammation measured 5 hrs post dose by haematoxylin and eosin staining based microscopy; format: organism-based; details: in vivo
Rattus norvegicus [6] = assay: Antidiabetic activity in streptozotocin induced diabetic Albino Wistar rat model assessed as blood glucose level dosed orally at equimolar dose of Pioglitazone by glucose oxidase method; format: functional
In short: (§2)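 STZ 60 mg/kg i.p. (freshly made in 0.1 M citrate buffer pH 4.5) to overnight-fasted rats, 5% glucose to drink overnight; diabetic if blood glucose >250 mg/dL on day 3. […] Mean ± SEM, n=5; one-way ANOVA with Dunnett's t test.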

Rattus norvegicus [7] = organism: Rattus norvegicus; assay: Hepatoprotective effect in streptozotocin induced diabetic Albino Wistar rat model assessed as reduction in serum ALP level; format: functional, organism-based; in short: as §1
Rattus norvegicus [8] = assay: Toxicity in normal Albino Wistar rat assessed as increase in body weight dosed for 15 days; format: organism-based; details: in vivo, 360 h
In short: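 Normal and STZ-diabetic Wistar rats (STZ 60 mg/kg i.p.) dosed orally daily for 15 days in 0.25% CMC suspension; body weight compared with normal and diabetic controls. Mean ± SEM, n=5; one-way ANOVA with Dunnett's t test.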

Rattus norvegicus [9] = assay: Antidiabetic activity in streptozotocin induced diabetic Albino Wistar rat model assessed as reduction in blood glucose level measured 90 mins after insulin dosing by insulin tolerance test; format: functional, organism-based
In short: (§3)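 STZ-diabetic rats (60 mg/kg i.p.; glucose >250 mg/dL on day 3) given compound orally as 0.25% CMC suspension, then oral glucose tolerance and insulin tolerance tests, blood glucose followed over time. Groups: normal control, normal + compound, diabetic control, treated diabetic. Mean ± SEM of five observations; one-way ANOVA, Dunnett's t test.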

3T3-L1 = assay: Increase in PPARgamma gene expression in mouse 3T3L1 cells at 10 uM incubated for 24 hrs by real-time PCR method relative to untreated control; format: functional
In short: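 3T3-L1 cells in DMEM with 10% calf serum, seeded 24 h ahead in 24-well plates, exposed to 10 µM compound 24 h at 37 °C, 5% CO2; DMSO vehicle as negative control. RNA extracted, reverse transcribed, qPCR in triplicate, repeated twice; relative PPAR-γ transcript by Ct method normalised to β-actin.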

Rattus norvegicus [10] = organism: Rattus norvegicus; assay: Antidiabetic activity in streptozotocin induced diabetic Albino Wistar rat model assessed as reduction in blood glucose level by oral glucose tolerance test; format: functional, organism-based; in short: as §3
[11] = molecular target: Voltage-gated inwardly rectifying potassium channel KCNH2 (Homo sapiens, UniProt Q12809); assay: Inhibition of human ERG
Rattus norvegicus [12] = assay: Antidiabetic activity in streptozotocin induced diabetic Albino Wistar rat model assessed as blood glucose level at 36 mg/kg, po by glucose oxidase method; format: functional; in short: as §2

Chain of Voltage-gated inwardly rectifying potassium channel KCNH2 (Q12809 whole entry): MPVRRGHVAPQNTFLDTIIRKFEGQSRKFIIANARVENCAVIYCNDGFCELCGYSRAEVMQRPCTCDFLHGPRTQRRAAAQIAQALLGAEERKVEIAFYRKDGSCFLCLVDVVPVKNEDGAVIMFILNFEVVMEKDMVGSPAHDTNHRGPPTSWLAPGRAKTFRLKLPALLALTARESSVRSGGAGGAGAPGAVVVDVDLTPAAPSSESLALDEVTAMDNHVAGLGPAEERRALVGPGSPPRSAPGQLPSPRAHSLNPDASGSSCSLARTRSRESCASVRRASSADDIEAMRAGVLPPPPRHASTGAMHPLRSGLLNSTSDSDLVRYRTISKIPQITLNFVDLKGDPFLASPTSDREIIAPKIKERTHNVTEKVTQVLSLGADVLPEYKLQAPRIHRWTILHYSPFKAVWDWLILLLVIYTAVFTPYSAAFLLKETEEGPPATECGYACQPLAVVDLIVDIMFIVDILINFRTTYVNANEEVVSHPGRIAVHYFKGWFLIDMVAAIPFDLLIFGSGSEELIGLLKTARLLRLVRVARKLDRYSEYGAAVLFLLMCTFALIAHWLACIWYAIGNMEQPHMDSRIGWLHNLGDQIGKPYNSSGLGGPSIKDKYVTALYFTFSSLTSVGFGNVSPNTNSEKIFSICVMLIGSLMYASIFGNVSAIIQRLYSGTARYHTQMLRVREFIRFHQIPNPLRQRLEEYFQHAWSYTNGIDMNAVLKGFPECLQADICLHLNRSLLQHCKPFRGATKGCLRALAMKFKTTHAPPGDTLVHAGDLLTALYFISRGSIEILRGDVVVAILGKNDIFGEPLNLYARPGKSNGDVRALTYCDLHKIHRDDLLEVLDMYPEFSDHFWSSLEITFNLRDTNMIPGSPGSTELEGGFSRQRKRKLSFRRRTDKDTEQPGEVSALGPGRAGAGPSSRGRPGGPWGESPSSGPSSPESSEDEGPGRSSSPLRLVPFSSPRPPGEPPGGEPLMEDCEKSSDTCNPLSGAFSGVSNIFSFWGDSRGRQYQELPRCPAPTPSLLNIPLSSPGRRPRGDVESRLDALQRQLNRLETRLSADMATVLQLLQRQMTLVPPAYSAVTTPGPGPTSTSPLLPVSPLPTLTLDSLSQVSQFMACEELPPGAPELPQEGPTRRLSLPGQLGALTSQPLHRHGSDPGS

For COc1cc(/C=C2/SC(=O)NC2=O)ccc1OCc1nnc(-c2ccccc2)o1, the Activity (Rattus norvegicus [1]) was “Non-toxic”, the Activity (Rattus norvegicus [2]) was “Active” and the Activity (Rattus norvegicus [3]) was “Active”. For the same molecule, the Activity (Rattus norvegicus [4]) was “Non-toxic”, the Activity (Rattus norvegicus [5]) was “Non-toxic” and the Activity (Rattus norvegicus [6]) was 139.7 mg/dL. The Activity (Rattus norvegicus [7]) was “Active”.

With O=C1NC(=O)/C(=C\c2ccccc2OCc2nnc(COc3ccc(Cl)cc3Cl)o2)S1 the Activity (Rattus norvegicus [1]) was “Non-toxic”, the Activity (Rattus norvegicus [2]) was “Active” and the Activity (Rattus norvegicus [3]) was “Active”. The Activity (Rattus norvegicus [4]) was “Non-toxic”, the Activity (Rattus norvegicus [8]) was “Non-toxic” and the Activity (Rattus norvegicus [9]) was “Active”. The Activity (Rattus norvegicus [5]) was “Non-toxic”, the “fold change (FC)” value (3T3-L1) was 2 and the Activity (Rattus norvegicus [10]) was “Active”. The IC50 [11] was 29 µM, the Activity (Rattus norvegicus [6]) was 134 mg/dL and the Activity (Rattus norvegicus [7]) was “Active”.

In the case of COc1cc(/C=C2/SC(=O)NC2=O)ccc1OCc1nnc(-c2ccc(Br)cc2)o1, the Activity (Rattus norvegicus [1]) is reported as “Non-toxic”, the Activity (Rattus norvegicus [2]) is reported as “Active” and the Activity (Rattus norvegicus [3]) is reported as “Active”. The Activity (Rattus norvegicus [4]) was “Non-toxic”, the Activity (Rattus norvegicus [5]) was “Non-toxic” and the Activity (Rattus norvegicus [6]) was 135.2 mg/dL. The Activity (Rattus norvegicus [7]) was “Active”.

With O=C1NC(=O)/C(=C\c2ccccc2OCc2nnc(-c3ccccc3)o2)S1 the Activity (Rattus norvegicus [1]) was “Non-toxic”, the Activity (Rattus norvegicus [2]) was “Active” and the Activity (Rattus norvegicus [3]) was “Active”. The Activity (Rattus norvegicus [4]) was “Non-toxic”, the Activity (Rattus norvegicus [5]) was “Non-toxic” and the “fold change (FC)” value (3T3-L1) was 2.1. For the same molecule, the Activity (Rattus norvegicus [6]) was 139.6 mg/dL and the Activity (Rattus norvegicus [7]) was “Active”.

CN(CCOc1ccc(CC2SC(=O)NC2=O)cc1)c1ccccn1 (stereo not drawn) [ROSIGLITAZONE] was tested, and the “fold change (FC)” value (3T3-L1) was 1 and the Activity (Rattus norvegicus [12]) was 144.2 mg/dL.

For CCc1ccc(CCOc2ccc(CC3SC(=O)NC3=O)cc2)nc1 (stereo not drawn) [PIOGLITAZONE], the Activity (Rattus norvegicus [1]) was “Toxic”, the Activity (Rattus norvegicus [2]) was “Active” and the Activity (Rattus norvegicus [3]) was “Active”. The Activity (Rattus norvegicus [4]) was “Toxic”, the Activity (Rattus norvegicus [5]) was “Non-toxic” and the Activity (Rattus norvegicus [12]) was 132 mg/dL. For the same molecule, the Activity (Rattus norvegicus [7]) was “Active”.
